# Test results taken from ChEMBL document CHEMBL4513216, “Probing the Open Global Health Chemical Diversity Library for Multistage-Active Starting Points for Next-Generation Antimalarials” (ACS Infect Dis, 2020).
# Assay: Toxicity liver stage against HepG2, at 10uM
# Type: cell-based
# Design: test concentration 10 uM, cell line HepG2-A16-CD81EGFP
# Settings: human, HepG2-A16-CD81EGFP cells; read-out: INHIBITION
# Method in brief: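 Uninfected HepG2-A16-CD81EGFP cells, 3 × 10^3 per well, 1536-well, plated on prespotted compound at 10 μM final, parasite-free screening media added to match infected plates; puromycin 10 μM positive, DMSO 0.5% negative; run in parallel with 48 h PbLuc assay at 37 °C, 5% CO2; viability by CellTiter-Glo luminescence, normalized to controls.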
row,Structure (SMILES),cytotoxicity at 10 µM [%]
1,c1cnnc(N2CCCC2CNc2nc3ccccc3o2)c1 (stereo not given),-2.96
2,CCCc1n[nH]c(C2CN(C(=O)c3cccc4[nH]ncc34)CCO2)n1 (stereo not given),-2.87
3,O=C(C1CCOC1)N1CC2(CCN(c3ccccc3)C2)C1 (stereo not given),9.88
4,O=C1COc2ccc(S(=O)(=O)N3CCOCC3)c3c2N1CCC3,7.55
5,COc1ccc(Nc2c[nH]c(=O)[nH]c2=O)cc1,14.2
6,CC(NC(=O)N1CCC(CO)CC1)c1csc2ccccc12 (stereo not given),-5.4
7,NCc1ccnc(Oc2ccccc2)c1,2.87
8,CSCC(=O)N(C)Cc1cnn(-c2ccc(F)cc2)c1,-13.4
9,Cc1nn(CC(=O)N2CCC3(CN(C)C(=O)O3)C2)c(=O)c2ccccc12 (stereo not given),9.74
10,O=S(=O)(NCc1ccccc1)Nc1ccc(-n2cncn2)cc1,4.44
11,COc1c(CNCc2ccc(N3CCOCC3)cc2)c(C)nn1C,2.1
12,CC(C)NC(=O)NC(C)c1nc(-c2ccccc2)cs1 (stereo not given),-11.1
13,O=C(C1NCCc2[nH]cnc21)N1CCC2(CC1)CNc1ccccc12 (stereo not given),1.04
14,Cn1cc(CNC2CCCOc3c(Cl)cccc32)cn1 (stereo not given),10.7
15,N#Cc1ccccc1CN1C[C@H]2CC[C@@H](C1)N(CC1CCC1)C2=O,0.258
16,CN(Cc1ccccc1)CC(O)Cn1cnc2c(Cl)cc(Cl)cc2c1=O (stereo not given),-2.34
17,CC(O)CN1CCN(C(=O)c2cc3ccccc3[nH]c2=O)CC1 (stereo not given),0.407
18,CN(C)C(=O)c1cccc(C2CCN(c3ncccn3)CC2)n1,1.24
19,CCn1nnnc1-c1cccc(NC(=O)CCOC(C)C)c1,-9.8
20,Cc1cnn(CC2CCCN2C(=O)c2ccccc2-n2cnnn2)c1 (stereo not given),-35.7
21,O=C1CC2(CCN(CC3CCOC3)CC2)CN1Cc1cc(F)cc(F)c1 (stereo not given),-18.9
22,O=C(NCCNc1ccccn1)N1CCC(O)CC1,-8.66

row,Structure (SMILES),cytotoxicity at 10 µM [%]
1,c1ccc(O[C@H]2COCCN(Cc3c[nH]c4ccccc34)C2)cc1,-0.347
2,Cc1nn(C)c(Cl)c1C1CCCN1C(=O)c1cccn1C (stereo not given),-5.53
3,COc1ccc(CN(C)Cc2cccc(C#N)c2)c(OC)c1,-4.48
4,CN(CC(=O)N(C)C1CCN(CC2CCOC2)CC1)c1ccccc1 (stereo not given),-9.45
5,O=C(CCCN1CCOCC1)N1CCCC(CO)(CC2CC2)C1 (stereo not given),-1.5
6,CC(O)CNC(=O)NCc1cccnc1OC1CCCC1 (stereo not given),2.29
7,CCCn1ncc(CN(Cc2cccnc2)Cc2cccs2)c1C,1.64
8,Cc1noc(C)c1-c1nc(C2CCCN(C(=O)CN)C2)ccc1CO (stereo not given),-3.11
9,FC(F)(F)c1cc(C2CCNCC2)nc(-c2ccsc2)n1,8.6
10,C[C@@H]1CN(CCOc2ccc(F)cc2)CC[C@@]1(O)C1CCOCC1,-7.19
11,CC(C)(CNC(=O)NCCOc1cccc(F)c1)C(N)=O,-8.93
12,CS(=O)(=O)CCN1CCC2(CCCN(C3CCOCC3)C2=O)C1 (stereo not given),-5.65
13,CN(C)Cc1nnc(C2CCN(c3ncccn3)CC2)n1C1CC1,-1.26
14,COc1ccc(CCNC(=O)CC(NC(N)=O)c2ccccc2)cc1 (stereo not given),2.19
15,O=C(c1ccncc1)N1C[C@@H]2OCCN(CCN3CCCC3)[C@@H]2C1,-77.1
16,CCc1nc(CN2CCCC(N(C)CCn3cncn3)C2)no1 (stereo not given),-6.5
17,O=C(NCCn1ccnc1)N1CCN(Cc2cccs2)CC1,-7.49
18,O=C1NCc2ccccc2CC12CCN(Cc1c(F)cccc1Cl)C2 (stereo not given),11.2
19,O=C(NC1CC1)N1CCc2ncnc(-c3ccncc3)c2CC1,-1.04
20,Cc1cc(NC(=O)CN2CCCCC2Cn2nc(C)nc2C)on1 (stereo not given),-2.19
21,CC(=O)NC1CCCN(Cc2ccn(C)c(=O)c2)C1 (stereo not given),2.34
22,NC(=O)CCS(=O)(=O)Cc1ccc(OCC(F)(F)F)cc1,-4.16

row,Structure (SMILES),cytotoxicity at 10 µM [%]
1,COc1c(C(=O)NC(C)CC(=O)c2cccs2)c(C)nn1C (stereo not given),-10.1
2,COc1cc(C)c(CNC(C)c2csc(C3CC3)n2)cc1OC (stereo not given),-2.21
3,O=C(Nc1ccc(F)c(-n2cccc2)c1)NC1(CCO)CCOCC1,8.67
4,Cc1noc(CS(=O)(=O)C/C=C/c2ccccc2)n1,-10.9
5,Cc1cnc(CCN(C)C(=O)c2cccc(N(C)C)c2)s1,2.05
6,CC(C(=O)NC1(C#N)CCCCC1)N1CCc2c(ncn2C2CC2)C1 (stereo not given),7.66
7,COc1c(C)cnc(CN2CCCC(c3noc(C4CC4)n3)C2)c1C (stereo not given),-1.62
8,CC(Nc1ccc(N2C(=O)CCCC2=O)cc1)c1ccc(C#N)cc1 (stereo not given),8.71
9,O=C(c1cnc(C2CC2)s1)N1CCCC(n2cccn2)C1 (stereo not given),-13.9
10,COCCCC1(C(=O)O)CCCN(C(=O)c2ccc(C(C)C)[nH]c2=O)C1 (stereo not given),-52.9
11,Cc1ccc(C)c(NC(=O)Cn2nc(C)c(C#N)c2N)c1,-4.57
12,NC(=O)c1ccc(CNC2CC2)cc1,8.57
13,O=C(NCC1CCC2(CCNCC2)CO1)c1ccno1 (stereo not given),12.5
14,Cc1cnc(-c2nc(O)c3c(n2)CN(C(=O)CC2CCCC2)CC3)cn1,-1.37
15,Cc1c(C(=O)NC2(C#N)CCSC2)cnn1-c1ccccc1Cl (stereo not given),-2.06
16,CC(=O)c1c[nH]c(C(=O)N2CCN(C(C(N)=O)c3ccccc3)CC2)c1 (stereo not given),8.61
17,CCc1n[nH]c(C2CN(C(=O)c3cc4c(s3)CCCC4)CCO2)n1 (stereo not given),-10.1
18,O=C(NCc1cc2n(n1)CCCNC2)c1cn2cc(Cl)ccc2n1,-10.1
19,CNS(=O)(=O)CCCN1CCN(C(C)c2cccnc2)CC1 (stereo not given),-10.7
20,Cc1noc(C(C)N2CCN(CCCN3CCCC3=O)CC2)n1 (stereo not given),-2.73
21,CN(C)c1ccc(C(=O)NCc2cccnc2-n2cncn2)cc1F,2.84
22,COc1cc2c(cc1CNCc1ccnc(-n3cccn3)c1)OC(C)C2 (stereo not given),11.2

row,Structure (SMILES),cytotoxicity at 10 µM [%]
1,COCc1cc(C[C@@H]2CC[C@H](O)[C@@H](CN(C)C)O2)no1,12
2,CN1CCOC(CNCc2coc(-c3cccc(Cl)c3)n2)C1 (stereo not given),-15.9
3,CCC(C)c1csc(NC(=O)c2sc(-c3nnc[nH]3)nc2C)n1 (stereo not given),-35.5
4,CC(C)c1nnc2n1CC(CNCc1nnc(C(C)(C)C)o1)CC2 (stereo not given),-21.6
5,O=C([C@@H]1Cc2[nH]cnc2CN1C(=O)NC1CCCCC1)N1CCCC1,6.06
6,O=C(c1cccn1Cc1cccs1)N1CCN(C2CC2)CC1,-10.4
7,Cc1ccc(NC(C)C(=O)NCc2cccs2)cc1Cl (stereo not given),-2.27
8,Cc1cccc(C)c1OC1CN(Cc2cnc(N3CCCC3)nc2)C1,1.35
9,CCOCc1ncn2c1CN(C(=O)Nc1ccccc1CC)CC2,7.45
10,CNS(=O)(=O)c1csc(C(=O)N(C)Cc2ccccc2C)c1,6.78
11,CO[C@@H]1CCC[C@@H](N(C)C(=O)c2cn3cc(C)ccc3n2)[C@H]1O,0.829
12,NCCO[C@H]1C[C@@H](O)C12CCN(C(=O)COc1cccc(Cl)c1)CC2,-4.32
13,Cc1cnn(C2CCCN(C(=O)c3ccc(N4CCCC4)nc3)C2)c1 (stereo not given),-4.77
14,Fc1ccc(CN2CCC(c3noc(-c4cnccn4)n3)CC2)cc1F,2.35
15,CC(C)NC(=O)[C@@H]1CC[C@@H]2[C@@H](CCN2Cc2ccc3ccccc3n2)O1,3.98
16,COc1cc2c(cc1OC)S(=O)(=O)N(Cc1ccccc1)C2=O,8.2
17,CNC(=O)[C@@H]1C[C@H]2CN(Cc3ccc(C)s3)C[C@H]2N1C(C)=O,2.76
18,COc1cccc2c1OCC(C(=O)N1CCN(CCS(C)(=O)=O)CC1)C2 (stereo not given),1.28
19,Cc1noc([C@]23COC[C@H]2CN(C(=O)C2CCOCC2)C3)n1,9.46
20,CN(Cc1nccn1C)C1CCCN(CCCc2ccccc2)C1 (stereo not given),1.17
21,CC(=O)NCC(=O)N1CCOCC(Cc2ccc3c(ccn3C)c2)C1 (stereo not given),1.89
22,CCCN1CCC(N(Cc2ncc(C)o2)C(C)=O)C1 (stereo not given),-13.1

row,Structure (SMILES),cytotoxicity at 10 µM [%]
1,CCn1cc(CN2CCCN(C(=O)c3ccco3)CC2)cn1,-11.3
2,CCn1ncc2c1C(COCC1CC1)CN(c1ccc(C)nn1)C2 (stereo not given),11.4
3,CCC(C)c1noc(C2CCN(C(=O)Cn3nc(C)cc3C)CC2)n1 (stereo not given),6.58
4,CC(CN1CCCC1)C(=O)NCC1CCN(c2cnn(C)c(=O)c2)CC1 (stereo not given),0.301
5,CCC(C)(CC(=O)OC)NC(=O)c1cccc(F)c1F (stereo not given),-4.13
6,CCCC(=O)Nc1cc2c(cc1OC)NC(=O)CC2c1ccc(CC)o1 (stereo not given),2.01
7,CN1CCCC(Cc2cncc(C(=O)NC3CC3)c2)C1 (stereo not given),-25.6
8,CC(CN1CCN(C)CC1)NC(=O)c1cc(Cl)c2c(c1)OCO2 (stereo not given),-14
9,Cn1cnc(S(=O)(=O)NCC(C)(O)c2ccc3c(c2)OCO3)c1 (stereo not given),-4.44
10,Cc1ccc(CN2CC[C@H]3OCC[C@@]3(C(=O)N3CCCO3)C2)o1,8.83
11,NC(=O)CS(=O)(=O)Cc1csc(-c2ccccc2)n1,-9.59
12,CN(Cc1ccco1)C[C@H]1OC[C@@H]2CCN(Cc3ccncc3)C[C@@H]21,-1.62
13,Cc1nn(C)c(=O)c2nn(-c3ccc(Cl)cc3)c(C)c12,-4.18
14,c1cnn(-c2ccc(CCNC3CCN(C4CC4)C3)cc2)c1 (stereo not given),2.84
15,CS(=O)(=O)NC1CCN(C(=O)c2coc(CN3CCOCC3)c2)CC1,3.54
16,CN(Cc1ccco1)C(=O)NC(Cn1ccnc1)C(C)(C)C (stereo not given),-3.36
17,CCNC(=O)C1CCN(c2nc(-c3ccco3)nc3c2CCNCC3)C1 (stereo not given),-5.87
18,Cc1cc(C)n(CC(C)Nc2nc(-c3ccncc3)nc3c2CNC3)n1 (stereo not given),-1.75
19,CC(C(=O)N1CCCN(c2ncccc2C#N)CC1)n1cccn1 (stereo not given),-4.3
20,CCCn1cc(-c2cc(-c3ccoc3)c(C#N)c(N)n2)c(C)n1,5.48
21,OCCN1CC2(CCN(CC3CC3)CC2)c2ccccc21,6.4
22,CCN1C(=O)C(C)(C)c2cc(NC(=O)c3ccn(CC)n3)ccc21,9.65
